Here are results for two compounds from ChEMBL document CHEMBL1127826, “Inhibitors of acyl-CoA:cholesterol acyltransferase (ACAT). 7. Development of a series of substituted N-phenyl-N'-[(1-phenylcyclopentyl)methyl]ureas with enhanced hypocholesterolemic activity” (J Med Chem, 1994).

The nature of series [1]: Solubility at 0.1 N HCl. Type of series: physicochemical. The note with it: read-out: S.
Series [2] can be described thus: Compound was evaluated for the distribution coefficient at pH 7.4. In kind it is physicochemical. The note with it: octanol/water, read-out: logD.
A short description of series [3]: Solubility at pH 4.0. In kind it is physicochemical. The note with it: buffer.
The species named for series [4] is Rattus norvegicus. Put plainly: Percent change in total cholesterol in peanut oil (5.5%)-, cholic acid (0.3%)-, Cholesterol (1.5%)-fed rats after a single dose. In kind it is functional. In outline:
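Male Sprague-Dawley rats (200-225 g), n=5-7/group, given a single oral dose at 4 p.m. as a suspension in 1.5% CMC/0.2% Tween-20 in water (50 mg/kg); controls received vehicle alone. The rats then had free access to chow with peanut oil, cholesterol and cholic acid. At 8 a.m. next day they were bled by cardiac puncture under ether, and serum total cholesterol was measured as % change versus controls (unpaired two-tailed t-test).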

Series [5] can be described thus: Compound was evaluated for the distribution coefficient at pH 4.0. Type of series: physicochemical. The note with it: octanol/water.
Series [6] is described as follows: Solubility at pH 7.4. In kind it is physicochemical. The note with it: buffer.
Series [7] can be described thus: Compound was evaluated for the distribution coefficient at pH 1.0. In kind it is physicochemical. The note with it: octanol/water.
The subject of series [8] is Rattus norvegicus. As to the kind of experiment: Compound was evaluated in experiment 2 for Change in total cholesterol at 30 (mg/kg) dose. Type of series: functional. In outline: (§1)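 Chronic model in male Sprague-Dawley rats (200-225 g). Rats were fed chow with peanut oil 5.5%, cholesterol 1.5% and cholic acid ad libitum for 2 weeks. Test article was given by gavage once daily (morning) in the second week, as a CMC/Tween aqueous suspension. Blood was taken by cardiac puncture under ether 24 h after the last dose. Plasma total, HDL and nonHDL cholesterol were measured with an Abbott VP analyzer using dextran sulfate precipitation, reported as mg/dL and % change from control. Controls were cholesterol-fed rats and rats switched to chow in week 2.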

Series [9] can be described thus: Solubility at, pH 4.0. In kind it is physicochemical. The note with it: buffer, read-out: S.
Series [10] relates to Rattus norvegicus. Put plainly: Compound was evaluated in experiment 1 for change in non High density lipoprotein at the doses at 0.3 (mg/kg) dose. In kind it is functional. In short, it runs like this:
as §1

The test system of series [11] is Rattus norvegicus. Put plainly: Compound was evaluated in experiment 1 for non High density lipoproteins at 0.3 (mg/kg) dose. In kind it is functional. In short, it runs like this: as §1
Series [12] relates to Rattus norvegicus. Put plainly: Compound was evaluated in experiment 1 for Total cholesterol at 0.3 (mg/kg) dose. Type of series: functional. Set-up: unit not given beside the values. In short, it runs like this: as §1
The subject of series [13] is Rattus norvegicus. As to the kind of experiment: Compound was evaluated in experiment 1 for non High density lipoproteins at 10 (mg/kg) dose. In kind it is functional. In outline:
as §1

Series [14] can be described thus: Solubility at, pH 7.4. Type of series: physicochemical. The note with it: buffer, read-out: S.
In series [15] the test system is Rattus norvegicus. As to the kind of experiment: Compound was evaluated in experiment 1 for Total cholesterol at 3.0 (mg/kg) dose. More on the design: unit not given beside the values. Type of series: functional. In outline:
as §1

Series [16] deals with Rattus norvegicus. Put plainly: Compound was evaluated in experiment 1 for Change in total cholesterol at 10 (mg/kg) dose. In kind it is functional. In outline:
as §1

A short description of series [17]: Solubility at, 0.1 N HCl. Type of series: physicochemical. The note with it: read-out: S.
The subject of series [18] is Rattus norvegicus. As to the kind of experiment: Compound was evaluated in experiment 1 for Change in total cholesterol at 3.0 (mg/kg) dose. Type of series: functional. In outline: as §1
Series [19] has as its system Rattus norvegicus. Put plainly: Compound was evaluated in experiment 2 for High density lipoproteins at 30 (mg/kg) dose. Type of series: functional. In short, it runs like this: as §1
Series [20] relates to Rattus norvegicus. Put plainly: Compound was evaluated in experiment 1 for Total cholesterol at 1.0 (mg/kg) dose. More on the design: unit not given beside the values. In kind it is functional. In short, it runs like this: as §1
Series [21] concerns Rattus norvegicus. As to the kind of experiment: Compound was evaluated in experiment 1 for Change in High density lipoproteins at 1.0 (mg/kg) dose. Type of series: functional. In outline:
as §1

Series [22] relates to Rattus norvegicus. Put plainly: Compound was evaluated in experiment 1 for Change in High density lipoproteins at 0.3 (mg/kg) dose. Type of series: functional. In short, it runs like this: as §1
Series [23] deals with Rattus norvegicus. As to the kind of experiment: Compound was evaluated in experiment 1 for change in non High density lipoprotein at the doses at 1.0 (mg/kg) dose. In kind it is functional. In outline: as §1
Series [24] deals with Rattus norvegicus. Put plainly: Compound was evaluated in experiment 1 for Change in total cholesterol at 1.0 (mg/kg) dose. In kind it is functional. In outline: as §1
Series [25] deals with Rattus norvegicus. Put plainly: Compound was evaluated in experiment 1 for non High density lipoproteins at 1.0 (mg/kg) dose. Type of series: functional. In short, it runs like this: as §1
The subject of series [26] is Rattus norvegicus. Put plainly: Compound was evaluated in experiment 1 for High density lipoproteins at 1.0 (mg/kg) dose. Type of series: functional. In short, it runs like this:
as §1

For series [27], the system named is Rattus norvegicus. As to the kind of experiment: Compound was evaluated in experiment 1 for High density lipoproteins at 10 (mg/kg) dose. Type of series: functional. In short, it runs like this: as §1
For series [28], the system named is Rattus norvegicus. Put plainly: Compound was evaluated in experiment 2 for non High density lipoproteins at 30 (mg/kg) dose. Type of series: functional. In outline: (§2)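 Male Sprague-Dawley rats (200-225 g) were fed chow with peanut oil (5.5%), cholesterol (1.5%) and cholic acid (0.5%) ad libitum for 2 weeks. During week 2 they were gavaged daily each morning with compound in aqueous CMC/Tween suspension. Controls were fed the cholesterol diet for 2 weeks, or switched to chow for week 2. Rats were bled by cardiac puncture under ether 24 h post-dose. Plasma HDL-C was measured after dextran sulfate precipitation, along with nonHDL-C. Values are given in mg/dL and as % change from control.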

The test system of series [29] is Rattus norvegicus. As to the kind of experiment: Compound was evaluated in experiment 2 for Change in High density lipoproteins at 30 (mg/kg) dose. In kind it is functional. In short, it runs like this:
as §1

For series [30], the system named is Rattus norvegicus. As to the kind of experiment: Compound was evaluated in experiment 1 for Change in High density lipoproteins at 3.0 (mg/kg) dose. Type of series: functional. In outline:
as §1

For series [31], the system named is Rattus norvegicus. Put plainly: Compound was evaluated in experiment 1 for Change in total cholesterol at 0.3 (mg/kg) dose. In kind it is functional. In outline: as §1
Series [32] has as its system Rattus norvegicus. Put plainly: Compound was evaluated in experiment 2 for change in non High density lipoprotein at the doses at 30 (mg/kg) dose. Type of series: functional. In outline:
as §2

Series [33] relates to Rattus norvegicus. As to the kind of experiment: Compound was evaluated in experiment 1 for Change in High density lipoproteins at 10 (mg/kg) dose. Type of series: functional. In short, it runs like this: as §1
For series [34], the system named is Rattus norvegicus. Put plainly: Compound was evaluated in experiment 1 for change in non High density lipoprotein at the doses at 10 (mg/kg) dose. Type of series: functional. In short, it runs like this:
as §1

The test system of series [35] is Rattus norvegicus. As to the kind of experiment: Compound was evaluated in experiment 1 for High density lipoproteins at 3.0 (mg/kg) dose. In kind it is functional. In short, it runs like this: as §1
In series [36] the test system is Rattus norvegicus. Put plainly: Compound was evaluated in experiment 1 for Total cholesterol at 10 (mg/kg) dose. Type of series: functional. More on the design: unit not given beside the values. In outline:
as §1

Series [37] deals with Rattus norvegicus. As to the kind of experiment: Compound was evaluated in experiment 2 for Total cholesterol at 30 (mg/kg) dose. Type of series: functional. In outline:
as §1

In series [38] the test system is Rattus norvegicus. Put plainly: Compound was evaluated in experiment 1 for High density lipoproteins at 0.3 (mg/kg) dose. Type of series: functional. In short, it runs like this: as §1
The subject of series [39] is Rattus norvegicus. As to the kind of experiment: Compound was evaluated in experiment 1 for change in non High density lipoprotein at the doses at 3.0 (mg/kg) dose. Type of series: functional. In short, it runs like this:
as §1

The test system of series [40] is Rattus norvegicus. Put plainly: Compound was evaluated in experiment 1 for non High density lipoproteins at 3.0(mg/kg) dose. In kind it is functional. In outline: as §1

For `CC(C)c1cccc(C(C)C)c1NC(=O)NCC1(c2ccc(N(C)C)cc2)CCCC1` [NEVANIMIBE], the solubility in series [1], in series [3] and in series [6] was < 10 µg/mL in each case. For the same compound, the logD (commonly lipophilicity at a set pH, counting ionised and neutral species) in series [2] came out at 5.59; in [5], 2.89; in [7], 2.18. Moreover, the “Delta TC” value in the series listed under Rattus norvegicus [4] was -65%.
As to `CC(C)c1cccc(C(C)C)c1NC(=O)NCC1(c2ccc(N(C)C)cc2)CCCC1.Cl` [NEVANIMIBE HYDROCHLORIDE], the “Change TC” value is on record as -69% with Rattus norvegicus [8]; -64% in the series on Rattus norvegicus [16]; -20% in the series with Rattus norvegicus [18]; -29% in the series on Rattus norvegicus [24]; -20% with Rattus norvegicus [31]. The results for the solubility in [9], in series [14] and in series [17] were 1330 µg/mL, < 50 µg/mL and 6400 µg/mL, respectively. Also, the “Change non HDL-C” value with Rattus norvegicus [10] is listed as -22%; with Rattus norvegicus [23] it was -32%; in the series with Rattus norvegicus [32] it was -80%; with Rattus norvegicus [34], -72%; in the series on Rattus norvegicus [39] it was -23%. Besides, the Non-HDL-C stood at 235 with Rattus norvegicus [11]; 84 in the series on Rattus norvegicus [13]; 206 in the series with Rattus norvegicus [25]; 56 in the series on Rattus norvegicus [28]; 235 with Rattus norvegicus [40]. In addition, the TC in the series on Rattus norvegicus [12] is given as 252; in the series on Rattus norvegicus [15], 251; in the series with Rattus norvegicus [20] it was 222; with Rattus norvegicus [36], 115; with Rattus norvegicus [37], 91. Besides, in the series listed under Rattus norvegicus [4], the “Delta TC” value is on record as -77%. Further, the HDL-C in the series on Rattus norvegicus [19] is listed as 36; with Rattus norvegicus [26] it was 15; in the series with Rattus norvegicus [27] it was 31; in the series with Rattus norvegicus [35] it was 16; in the series with Rattus norvegicus [38] it was 17. Also, the “Change HDL -C” value with Rattus norvegicus [21] was 32%; in the series with Rattus norvegicus [22], 44%; in the series on Rattus norvegicus [29], 177%; in the series with Rattus norvegicus [30] it was 38%; in the series on Rattus norvegicus [33], 167%.
